≈ marks a conversion by molar mass, not a printed value.
What was measured:
[1] = Antiviral activity against HIV2 ROD infected in human MT4 cells assessed as protection against virus-induced cytopathic effect after 5 days MTT assay; type: functional, cell-based, Human immunodeficiency virus type 2 (ISOLATE ROD); settings: Human immunodeficiency virus 2, MT4, 120 h
Method in brief: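 HIV-1 strain IIIB and HIV-2 strain ROD in MT-4 cells, MTT-based. Test compounds in serial five-fold dilutions, in triplicate wells run alongside mock-infected cells, with untreated infected and mock controls. MT-4 cells resuspended at 6 × 10^5 cells/mL. Absorbance read at 540 and 690 nm, median OD of three wells. EC50 is the 50% effective concentration.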

[2] = Cytotoxicity against human MT4 cells assessed as decrease in cell viability after 5 days by MTT assay; type: toxicity, cell-based
Method in brief: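 MT-4 cells in mock-infected wells of the anti-HIV MTT setup. Compounds in serial five-fold dilutions in triplicate, cells at 6 × 10^5 cells/mL. Absorbance at 540 and 690 nm, median OD of three wells. CC50 is the concentration that lowers OD540 of the mock-infected control by 50%.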

[3] = Cytotoxicity against human CCRF-CEM cells assessed as cell growth at 10^-5 M after 48 hrs by SRB assay relative to control; type: functional; settings: read-out: Activity
Method in brief: (§1)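 NCI single-dose primary screen run under the US NCI protocol. Compounds tested at 10 µM across the 60-cell-line panel, with growth percent reported for each line.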

[4] = Cytotoxicity against human K562 cells assessed as cell growth at 10^-5 M after 48 hrs by SRB assay relative to control; type: functional; settings: K562, 48 h, read-out: Activity; method in brief: as §1
[5] = Cytotoxicity against human MOLT4 cells assessed as cell growth at 10^-5 M after 48 hrs by SRB assay relative to control; type: functional; settings: MOLT-4, 48 h, read-out: Activity; method in brief: as §1
[6] = Cytotoxicity against human RPMI8226 cells assessed as cell growth at 10^-5 M after 48 hrs by SRB assay relative to control; type: functional; settings: RPMI-8226, 48 h, read-out: Activity; method in brief: as §1
[7] = Cytotoxicity against human SR cells assessed as cell growth at 10^-5 M after 48 hrs by SRB assay relative to control; type: functional; settings: read-out: Activity
Method in brief: (§2)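 Single-dose NCI 60-cell-line screen run under the US NCI protocol. Compounds tested at 10 µM. Read-out is growth percent for each cell line.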

[8] = Cytotoxicity against human EKVX cells assessed as cell growth at 10^-5 M after 48 hrs by SRB assay relative to control; type: functional; settings: read-out: Activity; method in brief: as §1
[9] = Cytotoxicity against human HOP92 cells assessed as cell growth at 10^-5 M after 48 hrs by SRB assay relative to control; type: functional; settings: HOP-92, 48 h, read-out: Activity; method in brief: as §1
[10] = Cytotoxicity against human NCI-H23 cells assessed as cell growth at 10^-5 M after 48 hrs by SRB assay relative to control; type: functional; settings: NCI-H23, 48 h, read-out: Activity; method in brief: as §1
[11] = Cytotoxicity against human NCI-H322M cells assessed as cell growth at 10^-5 M after 48 hrs by SRB assay relative to control; type: functional; settings: read-out: Activity; method in brief: as §1
[12] = Cytotoxicity against human NCI-H460 cells assessed as cell growth at 10^-5 M after 48 hrs by SRB assay relative to control; type: functional; settings: NCI-H460, 48 h, read-out: Activity; method in brief: as §1
[13] = Cytotoxicity against human HCC2998 cells assessed as cell growth at 10^-5 M after 48 hrs by SRB assay relative to control; type: functional; settings: HCC 2998, 48 h, read-out: Activity; method in brief: as §1
[14] = Cytotoxicity against human HCT15 cells assessed as cell growth at 10^-5 M after 48 hrs by SRB assay relative to control; type: functional; settings: HCT-15, 48 h, read-out: Activity; method in brief: as §1
[15] = Cytotoxicity against human KM12 cells assessed as cell growth at 10^-5 M after 48 hrs by SRB assay relative to control; type: functional; settings: KM12, 48 h, read-out: Activity; method in brief: as §1
[16] = Cytotoxicity against human SF539 cells assessed as cell growth at 10^-5 M after 48 hrs by SRB assay relative to control; type: functional; settings: SF-539, 48 h, read-out: Activity; method in brief: as §2
[17] = Cytotoxicity against human U251 cells assessed as cell growth at 10^-5 M after 48 hrs by SRB assay relative to control; type: functional; settings: U-251, 48 h, read-out: Activity; method in brief: as §2
[18] = Cytotoxicity against human MALME-3M cells assessed as cell growth at 10^-5 M after 48 hrs by SRB assay relative to control; type: functional; settings: read-out: Activity; method in brief: as §1
[19] = Cytotoxicity against human SK-MEL-2 cells assessed as cell growth at 10^-5 M after 48 hrs by SRB assay relative to control; type: functional; settings: SK-MEL-2, 48 h, read-out: Activity; method in brief: as §2
[20] = Cytotoxicity against human SK-MEL-28 cells assessed as cell growth at 10^-5 M after 48 hrs by SRB assay relative to control; type: functional; settings: SK-MEL-28, 48 h, read-out: Activity; method in brief: as §2
[21] = Cytotoxicity against human UACC62 cells assessed as cell growth at 10^-5 M after 48 hrs by SRB assay relative to control; type: functional; settings: UACC-62, 48 h, read-out: Activity; method in brief: as §2
[22] = Cytotoxicity against human OVCAR3 cells assessed as cell growth at 10^-5 M after 48 hrs by SRB assay relative to control; type: functional; settings: OVCAR-3, 48 h, read-out: Activity; method in brief: as §1
[23] = Cytotoxicity against human OVCAR4 cells assessed as cell growth at 10^-5 M after 48 hrs by SRB assay relative to control; type: functional; settings: OVCAR-4, 48 h, read-out: Activity; method in brief: as §1
[24] = Cytotoxicity against human OVCAR5 cells assessed as cell growth at 10^-5 M after 48 hrs by SRB assay relative to control; type: functional; settings: OVCAR-5, 48 h, read-out: Activity; method in brief: as §1
[25] = Cytotoxicity against human A498 cells assessed as cell growth at 10^-5 M after 48 hrs by SRB assay relative to control; type: functional; settings: A498, 48 h, read-out: Activity; method in brief: as §1
[26] = Cytotoxicity against human Caki1 cells assessed as cell growth at 10^-5 M after 48 hrs by SRB assay relative to control; type: functional; settings: CAKI-1, 48 h, read-out: Activity; method in brief: as §1
[27] = Cytotoxicity against human RXF393 cells assessed as cell growth at 10^-5 M after 48 hrs by SRB assay relative to control; type: functional; settings: RXF 393, 48 h, read-out: Activity; method in brief: as §1
[28] = Cytotoxicity against human SN12C cells assessed as cell growth at 10^-5 M after 48 hrs by SRB assay relative to control; type: functional; settings: read-out: Activity; method in brief: as §2
[29] = Cytotoxicity against human DU145 cells assessed as cell growth at 10^-5 M after 48 hrs by SRB assay relative to control; type: functional; settings: DU-145, 48 h, read-out: Activity; method in brief: as §1
[30] = Cytotoxicity against human MCF7 cells assessed as cell growth at 10^-5 M after 48 hrs by SRB assay relative to control; type: functional; settings: MCF7, 48 h, read-out: Activity; method in brief: as §1
[31] = Cytotoxicity against human MDA-MB-231 cells assessed as cell growth at 10^-5 M after 48 hrs by SRB assay relative to control; type: functional; settings: MDA-MB-231, 48 h, read-out: Activity; method in brief: as §1
[32] = Cytotoxicity against human BT549 cells assessed as cell growth at 10^-5 M after 48 hrs by SRB assay relative to control; type: functional; settings: BT-549, 48 h, read-out: Activity; method in brief: as §1
[33] = Cytotoxicity against human T47D cells assessed as cell growth at 10^-5 M after 48 hrs by SRB assay relative to control; type: functional; settings: read-out: Activity; method in brief: as §2

Compound | EC50 [1] [µg/mL] | CC50 at 120 h [2] [µg/mL] | growth at 10 µM [3] [%] | growth at 10 µM [4] [%] | growth at 10 µM [5] [%] | growth at 10 µM [6] [%] | growth at 10 µM [7] [%] | growth at 10 µM [8] [%] | growth at 10 µM [9] [%] | growth at 10 µM [10] [%] | growth at 10 µM [11] [%] | growth at 10 µM [12] [%] | growth at 10 µM [13] [%] | growth at 10 µM [14] [%] | growth at 10 µM [15] [%] | growth at 10 µM [16] [%] | growth at 10 µM [17] [%] | growth at 10 µM [18] [%] | growth at 10 µM [19] [%] | growth at 10 µM [20] [%] | also measured
CC(=O)Nc1ccc(OCc2nnc(SCC(=O)Nc3ccc(Br)cc3)n2Cc2ccccc2)cc1 | > 3.99 | ≥ 3.99 | 56.3 | 28.9 | 64.7 | 72.2 | 97.7 | 70 | 70.9 | 75.2 | 81.2 | 74.3 | 85.6 | 60.4 | 56.4 | 92.8 | 88.5 | 93.8 | 72.2 | 102 | growth at 10 µM [21]: 32.5%; growth at 10 µM [22]: 102%; growth at 10 µM [23]: 101%; growth at 10 µM [24]: 92%; growth at 10 µM [25]: 82.1%; growth at 10 µM [26]: 72.5%; growth at 10 µM [27]: 101%; growth at 10 µM [28]: 85.7%; growth at 10 µM [29]: 72.6%; growth at 10 µM [30]: 70.2%; growth at 10 µM [31]: 75%; growth at 10 µM [32]: 72.4%; growth at 10 µM [33]: 69.6%
Cc1ccc(C(C)C)c(OCc2nnc(SCC(=O)Nc3ccc(Cl)cc3)n2Cc2ccccc2)c1 | > 65.9 | 65.9 (≈ 126 µM) | 72.7 | 97.5 | 73.7 | 83.8 | -6.63 | 69.6 | 78 | 80.6 | 72.5 | 17.7 | 89.7 | 76.7 | 76.9 | 85.4 | 40.9 | 75.6 | 108 | 113 | growth at 10 µM [21]: 94%; growth at 10 µM [22]: 63.9%; growth at 10 µM [23]: 33.4%; growth at 10 µM [24]: 93.2%; growth at 10 µM [25]: 78%; growth at 10 µM [26]: 93.9%; growth at 10 µM [27]: 101%; growth at 10 µM [28]: 56.5%; growth at 10 µM [29]: 90.5%; growth at 10 µM [30]: 75.7%; growth at 10 µM [31]: 75.7%; growth at 10 µM [32]: 97.4%; growth at 10 µM [33]: 78.6%
Cc1ccc(C(C)C)c(OCc2nnc(SCC(=O)Nc3ccc(S(N)(=O)=O)cc3)n2Cc2ccccc2)c1 | > 13 | 13 (≈ 23 µM) | 35.6 | 78.4 | 45.2 | 40.8 | 65.1 | 55.5 | 75.2 | 63.8 | 89.3 | 76.4 | 73.8 | 64.2 | 54.3 | 89.5 | 64.6 | 84.3 | 80.9 | 89.3 | growth at 10 µM [21]: 51.2%; growth at 10 µM [22]: 74.7%; growth at 10 µM [23]: 88.8%; growth at 10 µM [24]: 99.4%; growth at 10 µM [25]: 74.7%; growth at 10 µM [26]: 81.1%; growth at 10 µM [27]: 70.6%; growth at 10 µM [28]: 81.6%; growth at 10 µM [29]: 82.3%; growth at 10 µM [30]: 50%; growth at 10 µM [31]: 69.1%; growth at 10 µM [32]: 65.8%; growth at 10 µM [33]: 33.3%
